Legend:
Format in all cases: functional
CCRF-CEM = experiment: Growth inhibition of human CCRF-CEM cells after 48 hrs by sulforhodamine B assay
Procedure, shortened: (§1)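 NCI 60-cell-line screen. Compounds tested at five 10-fold dilutions from 10^-4 to 10^-8 M. Cells exposed for the last 48 h of a 72 h incubation, growth estimated by sulforhodamine B protein assay. GI50 is the concentration giving 50% growth inhibition. Values beyond the tested range are expressed as greater or lesser than the extreme concentration.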

HL-60(TB) = experiment: Growth inhibition of human HL-60(TB) cells after 48 hrs by sulforhodamine B assay; details: HL-60, 48 h
Procedure, shortened: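 NCI 60-cell-line screen, HL-60(TB) included. Compound given at five 10-fold dilutions from 10^-4 to 10^-8 M. Cells exposed for the last 48 h of a 72 h incubation. Growth or viability estimated by sulforhodamine B protein assay. GI50 is the concentration giving 50% growth inhibition. Values outside the tested range are reported as greater or less than the highest or lowest concentration.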

K562 = experiment: Growth inhibition of human K562 cells after 48 hrs by sulforhodamine B assay; details: K562, 48 h; procedure, shortened: as §1
[1] = Growth inhibition of human MOLT4 cells after 48 hrs by sulforhodamine B assay; details: MOLT-4, 48 h; procedure, shortened: as §1
[2] = Growth inhibition of human RPMI8226 cells after 48 hrs by sulforhodamine B assay; details: RPMI-8226, 48 h
A549 = experiment: Growth inhibition of human A549 cells after 48 hrs by sulforhodamine B assay; details: A549, 48 h; procedure, shortened: as §1
HOP-62 = experiment: Growth inhibition of human HOP62 cells after 48 hrs by sulforhodamine B assay; details: HOP-62, 48 h; procedure, shortened: as §1
[3] = Growth inhibition of human HOP92 cells after 48 hrs by sulforhodamine B assay; details: HOP-92, 48 h; procedure, shortened: as §1
NCI-H226 = experiment: Growth inhibition of human NCI-H226 cells after 48 hrs by sulforhodamine B assay; details: NCI-H226, 48 h; procedure, shortened: as §1
NCI-H23 = experiment: Growth inhibition of human NCI-H23 cells after 48 hrs by sulforhodamine B assay; details: NCI-H23, 48 h; procedure, shortened: as §1
NCI-H322M = experiment: Growth inhibition of human NCI-H322M cells after 48 hrs by sulforhodamine B assay; procedure, shortened: as §1
NCI-H460 = experiment: Growth inhibition of human NCI-H460 cells after 48 hrs by sulforhodamine B assay; details: NCI-H460, 48 h; procedure, shortened: as §1
NCI-H522 = experiment: Growth inhibition of human NCI-H522 cells after 48 hrs by sulforhodamine B assay; details: NCI-H522, 48 h; procedure, shortened: as §1
[4] = Growth inhibition of human HCC2998 cells after 48 hrs by sulforhodamine B assay; details: HCC 2998, 48 h; procedure, shortened: as §1
HCT-15 = experiment: Growth inhibition of human HCT15 cells after 48 hrs by sulforhodamine B assay; details: HCT-15, 48 h; procedure, shortened: as §1
HT-29 = experiment: Growth inhibition of human HT-29 cells after 48 hrs by sulforhodamine B assay; details: HT-29, 48 h; procedure, shortened: as §1
KM12 = experiment: Growth inhibition of human KM12 cells after 48 hrs by sulforhodamine B assay; details: KM12, 48 h; procedure, shortened: as §1
SW-620 = experiment: Growth inhibition of human SW620 cells after 48 hrs by sulforhodamine B assay; details: SW-620, 48 h
[5] = Growth inhibition of human SF295 cells after 48 hrs by sulforhodamine B assay; details: SF-295, 48 h
[6] = Growth inhibition of human SF539 cells after 48 hrs by sulforhodamine B assay; details: SF-539, 48 h
SNB-19 = experiment: Growth inhibition of human SNB19 cells after 48 hrs by sulforhodamine B assay; details: SNB-19, 48 h
SNB-75 = experiment: Growth inhibition of human SNB75 cells after 48 hrs by sulforhodamine B assay; details: SNB-75, 48 h
U-251 = experiment: Growth inhibition of human U251 cells after 48 hrs by sulforhodamine B assay; details: U-251, 48 h
Malme-3M = experiment: Growth inhibition of human MALME-3M cells after 48 hrs by sulforhodamine B assay; procedure, shortened: as §1
MDA-MB-435 = experiment: Growth inhibition of human MDA-MB-435 cells after 48 hrs by sulforhodamine B assay; details: MDA-MB-435, 48 h; procedure, shortened: as §1
SK-MEL-2 = experiment: Growth inhibition of human SK-MEL-2 cells after 48 hrs by sulforhodamine B assay; details: SK-MEL-2, 48 h
SK-MEL-5 = experiment: Growth inhibition of human SK-MEL-5 cells after 48 hrs by sulforhodamine B assay; details: SK-MEL-5, 48 h
UACC-257 = experiment: Growth inhibition of human UACC257 cells after 48 hrs by sulforhodamine B assay; details: UACC-257, 48 h
UACC-62 = experiment: Growth inhibition of human UACC62 cells after 48 hrs by sulforhodamine B assay; details: UACC-62, 48 h
OVCAR-3 = experiment: Growth inhibition of human OVCAR3 cells after 48 hrs by sulforhodamine B assay; details: OVCAR-3, 48 h; procedure, shortened: as §1
OVCAR-4 = experiment: Growth inhibition of human OVCAR4 cells after 48 hrs by sulforhodamine B assay; details: OVCAR-4, 48 h; procedure, shortened: as §1
OVCAR-5 = experiment: Growth inhibition of human OVCAR5 cells after 48 hrs by sulforhodamine B assay; details: OVCAR-5, 48 h
OVCAR-8 = experiment: Growth inhibition of human OVCAR8 cells after 48 hrs by sulforhodamine B assay; details: OVCAR-8, 48 h
[7] = Growth inhibition of human NCI-ADR-RES cells after 48 hrs by sulforhodamine B assay; procedure, shortened: as §1
786-0 = experiment: Growth inhibition of human 786-0 cells after 48 hrs by sulforhodamine B assay; details: 786-0, 48 h; procedure, shortened: as §1
A498 = experiment: Growth inhibition of human A498 cells after 48 hrs by sulforhodamine B assay; details: A498, 48 h; procedure, shortened: as §1
ACHN = experiment: Growth inhibition of human ACHN cells after 48 hrs by sulforhodamine B assay; procedure, shortened: as §1
CAKI-1 = experiment: Growth inhibition of human CAKI-1 cells after 48 hrs by sulforhodamine B assay; details: CAKI-1, 48 h; procedure, shortened: as §1
[8] = Growth inhibition of human RXF393 cells after 48 hrs by sulforhodamine B assay; details: RXF 393, 48 h
SN12C = experiment: Growth inhibition of human SN12C cells after 48 hrs by sulforhodamine B assay
TK-10 = experiment: Growth inhibition of human TK10 cells after 48 hrs by sulforhodamine B assay; details: TK-10, 48 h
PC-3 = experiment: Growth inhibition of human PC3 cells after 48 hrs by sulforhodamine B assay; details: PC-3, 48 h
[9] = Growth inhibition of human Hs 578T cells after 48 hrs by sulforhodamine B assay; procedure, shortened: as §1
[10] = Growth inhibition of human BT549 cells after 48 hrs by sulforhodamine B assay; details: BT-549, 48 h; procedure, shortened: as §1
T47D = experiment: Growth inhibition of human T47D cells after 48 hrs by sulforhodamine B assay
MDA-MB-468 = experiment: Growth inhibition of human MDA-MB-468 cells after 48 hrs by sulforhodamine B assay; details: MDA-MB-468, 48 h; procedure, shortened: as §1

COc1ccc2[nH]c(-c3ccccc3)c(C=C(C#N)C#N)c2c1
GI50 (CCRF-CEM): 3.4 µM | GI50 (HL-60(TB)): 2.5 µM | GI50 (K562): 2.1 µM | GI50 [1]: 3.7 µM | GI50 [2]: 2.6 µM | GI50 (A549): 7 µM | GI50 (HOP-62): 5.3 µM | GI50 [3]: 2.4 µM | GI50 (NCI-H226): 3.5 µM | GI50 (NCI-H23): 4.1 µM | GI50 (NCI-H322M): 7.4 µM | GI50 (NCI-H460): 3.6 µM | GI50 (NCI-H522): 4.6 µM | GI50 [4]: 6.1 µM | GI50 (HCT-15): 3.2 µM | GI50 (HT-29): 3.1 µM | GI50 (KM12): 3.5 µM | GI50 (SW-620): 3.6 µM | GI50 [5]: 4.2 µM | GI50 [6]: 2.9 µM | GI50 (SNB-19): 6 µM | GI50 (SNB-75): 2.8 µM | GI50 (U-251): 3.5 µM | GI50 (Malme-3M): 4.4 µM | GI50 (MDA-MB-435): 0.607 µM | GI50 (SK-MEL-2): 5.9 µM | GI50 (SK-MEL-5): 2.9 µM | GI50 (UACC-257): 30 µM | GI50 (UACC-62): 2.5 µM | GI50 (OVCAR-3): 3.1 µM | GI50 (OVCAR-4): 5.4 µM | GI50 (OVCAR-5): 44.2 µM | GI50 (OVCAR-8): 7.7 µM | GI50 [7]: 2.8 µM | GI50 (786-0): 6.6 µM | GI50 (A498): 2 µM | GI50 (ACHN): 7.4 µM | GI50 (CAKI-1): 4.1 µM | GI50 [8]: 9.8 µM | GI50 (SN12C): 4.7 µM | GI50 (TK-10): 5.1 µM | GI50 (PC-3): 5.4 µM | GI50 [9]: 2.4 µM | GI50 [10]: 2.2 µM | GI50 (T47D): 2.3 µM | GI50 (MDA-MB-468): 2.1 µM

CC(=O)/C(=C\c1c(-c2ccccc2)[nH]c2ccccc12)S(=O)(=O)c1ccccc1
GI50 (CCRF-CEM): 1.4 µM | GI50 (HL-60(TB)): 1.7 µM | GI50 (K562): 0.442 µM | GI50 [1]: 1.6 µM | GI50 [2]: 2.2 µM | GI50 (A549): 7.2 µM | GI50 (HOP-62): 1.2 µM | GI50 [3]: 5.9 µM | GI50 (NCI-H226): 1.9 µM | GI50 (NCI-H23): 1.6 µM | GI50 (NCI-H322M): 6.1 µM | GI50 (NCI-H460): 1.1 µM | GI50 (NCI-H522): 1.3 µM | GI50 [4]: 1.4 µM | GI50 (HCT-15): 0.836 µM | GI50 (HT-29): 0.589 µM | GI50 (KM12): 1 µM | GI50 (SW-620): 0.778 µM | GI50 [5]: 2.4 µM | GI50 [6]: 1.3 µM | GI50 (SNB-19): 6.1 µM | GI50 (SNB-75): 1.7 µM | GI50 (U-251): 1.2 µM | GI50 (Malme-3M): 2.1 µM | GI50 (MDA-MB-435): 0.295 µM | GI50 (SK-MEL-2): 1.4 µM | GI50 (SK-MEL-5): 0.832 µM | GI50 (UACC-257): 2.2 µM | GI50 (UACC-62): 1 µM | GI50 (OVCAR-3): 1.6 µM | GI50 (OVCAR-4): 3.7 µM | GI50 (OVCAR-5): 2 µM | GI50 (OVCAR-8): 2.5 µM | GI50 [7]: 0.52 µM | GI50 (786-0): 1.6 µM | GI50 (A498): 2 µM | GI50 (ACHN): 1.8 µM | GI50 (CAKI-1): 2.4 µM | GI50 [8]: 1.3 µM | GI50 (SN12C): 1.9 µM | GI50 (TK-10): 3.8 µM | GI50 (PC-3): 2.5 µM | GI50 [9]: 5 µM | GI50 [10]: 1.9 µM | GI50 (T47D): 1.4 µM | GI50 (MDA-MB-468): 1.7 µM

— ChEMBL document CHEMBL3616442, “Unconventional Knoevenagel-type indoles: Synthesis and cell-based studies for the identification of pro-apoptotic agents” (Eur J Med Chem, 2015)
